Assay results: ChEMBL document CHEMBL1157864, “Synthesis of some novel 2-substituted-5-[isopropylthiazole] clubbed 1,2,4-triazole and 1,3,4-oxadiazoles as potential antimicrobial and antitubercular agents” (Eur J Med Chem, 2010)
In brackets after ≈: the same amount, converted by molar mass.

What was measured:
Assay type in all cases: functional
[1] = test system: Pseudomonas aeruginosa; test: Antimicrobial activity against Pseudomonas aeruginosa ATCC 10145 after 24 hrs by broth microdilution assay; details: ATCC 10145, 24 h
Procedure, shortened: (§1)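 Broth dilution MIC. Stock is 10 mg compound in 1 mL DMSO, serially diluted in Mueller–Hinton broth for bacteria or Sabouraud liquid medium for yeasts and mould. Tubes are inoculated at 10⁵ cfu/mL and incubated at 37 °C for 24 h. Controls are medium alone and medium with DMSO at matching dilutions. MIC is the lowest concentration giving complete growth inhibition.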

[2] = test system: Escherichia coli; test: Antimicrobial activity against Escherichia coli ATCC 10536 after 24 hrs by broth microdilution assay; details: ATCC 10536, 24 h; procedure, shortened: as §1
[3] = test system: Mycobacterium tuberculosis; test: Antimycobacterial activity against Mycobacterium tuberculosis H37Rv after 21 days by broth dilution assay; details: 504 h
Procedure, shortened: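 Middlebrook 7H9 broth with 10% albumin-dextrose-catalase and 0.2% glycerol; frozen culture thawed, diluted to 10⁵ cfu/mL and used as inoculum. Compounds taken up in DMSO and diluted twice in broth, 1.3% DMSO final. Incubated at 37 °C. Growth judged by eye against drug-free and inoculum-free controls and isoniazid. MIC is the lowest concentration inhibiting ≥99% of the starting population.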

[4] = test system: Staphylococcus aureus; test: Antimicrobial activity against Staphylococcus aureus ATCC 11632 after 24 hrs by broth microdilution assay; details: ATCC 11632, 24 h; procedure, shortened: as §1
[5] = test system: Candida tropicalis; test: Antimicrobial activity against Candida tropicalis ATCC 1369 after 24 hrs by broth microdilution assay; details: ATCC 1369, 24 h; procedure, shortened: as §1
[6] = test system: Enterococcus faecalis; test: Antimicrobial activity against Streptococcus faecalis ATCC 14506 after 24 hrs by broth microdilution assay; details: ATCC 14506, 24 h; procedure, shortened: as §1
[7] = test system: Saccharomyces cerevisiae; test: Antimicrobial activity against Saccharomyces cerevisiae ATCC 9763 after 24 hrs by broth microdilution assay; details: ATCC 9763, 24 h; procedure, shortened: as §1
[8] = test system: Klebsiella pneumoniae; test: Antimicrobial activity against Klebsiella pneumoniae ATCC 10031 after 24 hrs by broth microdilution assay; details: ATCC 10031, 24 h; procedure, shortened: as §1
[9] = test system: Bacillus subtilis; test: Antimicrobial activity against Bacillus subtilis ATCC 60511 after 24 hrs by broth microdilution assay; details: ATCC 60511, 24 h; procedure, shortened: as §1
[10] = test system: Aspergillus niger; test: Antimicrobial activity against Aspergillus niger ATCC 6275 after 24 hrs by broth microdilution assay; details: ATCC 6275, 24 h; procedure, shortened: as §1

SMILES	MIC [1]	MIC [2]	MIC [3]	MIC [4]	MIC [5]	MIC [6]	MIC [7]	MIC [8]	MIC [9]	MIC [10]
CC(C)c1csc(-c2nnc3sc(-c4ccc([N+](=O)[O-])cc4)nn23)n1	31.2 µg/mL (≈ 83.9 µM)	125 µg/mL (≈ 336 µM)	31.2 µg/mL (≈ 83.9 µM)	125 µg/mL (≈ 336 µM)	8 µg/mL (≈ 21.5 µM)	125 µg/mL (≈ 336 µM)	8 µg/mL (≈ 21.5 µM)	16 µg/mL (≈ 43 µM)	16 µg/mL (≈ 43 µM)	16 µg/mL (≈ 43 µM)
Cc1ccc(-c2nn3c(-c4nc(C(C)C)cs4)nnc3s2)cc1	62.5 µg/mL (≈ 183 µM)	125 µg/mL (≈ 366 µM)	31.2 µg/mL (≈ 91.5 µM)	125 µg/mL (≈ 366 µM)	125 µg/mL (≈ 366 µM)	125 µg/mL (≈ 366 µM)	250 µg/mL (≈ 732 µM)	250 µg/mL (≈ 732 µM)	62.5 µg/mL (≈ 183 µM)	125 µg/mL (≈ 366 µM)
CC(C)c1csc(-c2nnc3sc(-c4ccc(O)cc4)nn23)n1	125 µg/mL (≈ 364 µM)	125 µg/mL (≈ 364 µM)	62.5 µg/mL (≈ 182 µM)	250 µg/mL (≈ 728 µM)	125 µg/mL (≈ 364 µM)	125 µg/mL (≈ 364 µM)	250 µg/mL (≈ 728 µM)	125 µg/mL (≈ 364 µM)	125 µg/mL (≈ 364 µM)	125 µg/mL (≈ 364 µM)
COc1ccc(-c2nn3c(-c4nc(C(C)C)cs4)nnc3s2)cc1	31.2 µg/mL (≈ 87.4 µM)	125 µg/mL (≈ 350 µM)	31.2 µg/mL (≈ 87.4 µM)	31.2 µg/mL (≈ 87.4 µM)	16 µg/mL (≈ 44.8 µM)	16 µg/mL (≈ 44.8 µM)	16 µg/mL (≈ 44.8 µM)	31.2 µg/mL (≈ 87.4 µM)	125 µg/mL (≈ 350 µM)	31.2 µg/mL (≈ 87.4 µM)
CC(C)c1csc(-c2nnc(S)n2/N=C/c2ccccc2)n1	31.2 µg/mL (≈ 94.9 µM)	62.5 µg/mL (≈ 190 µM)	62.5 µg/mL (≈ 190 µM)	250 µg/mL (≈ 759 µM)	62.5 µg/mL (≈ 190 µM)	31.2 µg/mL (≈ 94.9 µM)	125 µg/mL (≈ 379 µM)	31.2 µg/mL (≈ 94.9 µM)	31.2 µg/mL (≈ 94.9 µM)	62.5 µg/mL (≈ 190 µM)
CC(C)c1csc(-c2nnc3sc(-c4ccccc4)nn23)n1	31.2 µg/mL (≈ 95.4 µM)	125 µg/mL (≈ 382 µM)	62.5 µg/mL (≈ 191 µM)	125 µg/mL (≈ 382 µM)	125 µg/mL (≈ 382 µM)	16 µg/mL (≈ 48.9 µM)	125 µg/mL (≈ 382 µM)	125 µg/mL (≈ 382 µM)	16 µg/mL (≈ 48.9 µM)	31.2 µg/mL (≈ 95.4 µM)
CC(C)c1csc(-c2nnc(S)n2/N=C/C=C/c2ccccc2)n1	16 µg/mL (≈ 45 µM)	4 µg/mL (≈ 11.3 µM)	4 µg/mL (≈ 11.3 µM)	8 µg/mL (≈ 22.5 µM)	31.2 µg/mL (≈ 87.9 µM)	31.2 µg/mL (≈ 87.9 µM)	31.2 µg/mL (≈ 87.9 µM)	4 µg/mL (≈ 11.3 µM)	8 µg/mL (≈ 22.5 µM)	125 µg/mL (≈ 352 µM)
CC(C)c1csc(-c2nnc(S)n2/N=C/c2ccc[nH]2)n1	62.5 µg/mL (≈ 196 µM)	62.5 µg/mL (≈ 196 µM)	31.2 µg/mL (≈ 98.1 µM)	31.2 µg/mL (≈ 98.1 µM)	62.5 µg/mL (≈ 196 µM)	31.2 µg/mL (≈ 98.1 µM)	31.2 µg/mL (≈ 98.1 µM)	31.2 µg/mL (≈ 98.1 µM)	62.5 µg/mL (≈ 196 µM)	16 µg/mL (≈ 50.2 µM)
COc1cc(/C=N/n2c(S)nnc2-c2nc(C(C)C)cs2)ccc1O	125 µg/mL (≈ 333 µM)	125 µg/mL (≈ 333 µM)	62.5 µg/mL (≈ 166 µM)	250 µg/mL (≈ 666 µM)	125 µg/mL (≈ 333 µM)	125 µg/mL (≈ 333 µM)	250 µg/mL (≈ 666 µM)	125 µg/mL (≈ 333 µM)	125 µg/mL (≈ 333 µM)	125 µg/mL (≈ 333 µM)
CC(C)c1csc(-c2nnc3sc(-c4ccc(Cl)cc4)nn23)n1	8 µg/mL (≈ 22.1 µM)	16 µg/mL (≈ 44.2 µM)	8 µg/mL (≈ 22.1 µM)	8 µg/mL (≈ 22.1 µM)	31.2 µg/mL (≈ 86.4 µM)	16 µg/mL (≈ 44.2 µM)	31.2 µg/mL (≈ 86.4 µM)	16 µg/mL (≈ 44.2 µM)	8 µg/mL (≈ 22.1 µM)	125 µg/mL (≈ 345 µM)
COc1ccc(/C=N/n2c(S)nnc2-c2nc(C(C)C)cs2)cc1	31.2 µg/mL (≈ 86.9 µM)	31.2 µg/mL (≈ 86.9 µM)	31.2 µg/mL (≈ 86.9 µM)	31.2 µg/mL (≈ 86.9 µM)	62.5 µg/mL (≈ 174 µM)	31.2 µg/mL (≈ 86.9 µM)	62.5 µg/mL (≈ 174 µM)	16 µg/mL (≈ 44.5 µM)	31.2 µg/mL (≈ 86.9 µM)	62.5 µg/mL (≈ 174 µM)
CC(C)c1csc(-c2nnc(S)n2/N=C/c2ccccc2O)n1	250 µg/mL (≈ 724 µM)	250 µg/mL (≈ 724 µM)	62.5 µg/mL (≈ 181 µM)	250 µg/mL (≈ 724 µM)	125 µg/mL (≈ 362 µM)	250 µg/mL (≈ 724 µM)	125 µg/mL (≈ 362 µM)	250 µg/mL (≈ 724 µM)	250 µg/mL (≈ 724 µM)	125 µg/mL (≈ 362 µM)
CC(C)c1csc(-c2nnc(S)n2-c2ccccc2)n1	31.2 µg/mL (≈ 103 µM)	16 µg/mL (≈ 52.9 µM)	31.2 µg/mL (≈ 103 µM)	16 µg/mL (≈ 52.9 µM)	16 µg/mL (≈ 52.9 µM)	125 µg/mL (≈ 413 µM)	8 µg/mL (≈ 26.5 µM)	31.2 µg/mL (≈ 103 µM)	16 µg/mL (≈ 52.9 µM)	16 µg/mL (≈ 52.9 µM)
CSc1nnc(-c2nc(C(C)C)cs2)n1-c1ccccc1	16 µg/mL (≈ 50.6 µM)	62.5 µg/mL (≈ 198 µM)	62.5 µg/mL (≈ 198 µM)	16 µg/mL (≈ 50.6 µM)	16 µg/mL (≈ 50.6 µM)	16 µg/mL (≈ 50.6 µM)	16 µg/mL (≈ 50.6 µM)	31.2 µg/mL (≈ 98.8 µM)	31.2 µg/mL (≈ 98.8 µM)	31.2 µg/mL (≈ 98.8 µM)
O=C(O)c1cn(C2CC2)c2cc(N3CCNCC3)c(F)cc2c1=O [CIPROFLOXACIN]	5 µg/mL (≈ 15.1 µM)	≤ 1 µg/mL		≤ 5 µg/mL		≤ 5 µg/mL		≤ 1 µg/mL	≤ 1 µg/mL	
OC(Cn1cncn1)(Cn1cncn1)c1ccc(F)cc1F [FLUCONAZOLE]					≤ 1 µg/mL		≤ 1 µg/mL			≤ 1 µg/mL
NNC(=O)c1ccncc1 [ISONIAZID]			0.25 µg/mL (≈ 1.82 µM)							
CCn1cc(C(=O)O)c(=O)c2cc(F)c(N3CCNCC3)cc21 [NORFLOXACIN]	5 µg/mL (≈ 15.7 µM)	≤ 1 µg/mL		5 µg/mL (≈ 15.7 µM)		5 µg/mL (≈ 15.7 µM)		≤ 1 µg/mL	≤ 1 µg/mL	
